Laboratory results as given in ChEMBL document CHEMBL2311431, “Synthesis and biological evaluation of some 5-arylidene-2-(1,3-thiazol-2-ylimino)-1,3-thiazolidin-4-ones as dual anti-inflammatory/antimicrobial agents” (Bioorg Med Chem, 2013).
≈ marks a conversion by molar mass, not a printed value.

Tests used:
Mus musculus [1] = test: Antiinflammatory activity in AKR mouse assessed as inhibition of carrageenan-induced paw edema at 0.01 mmol/kg, ip measured after 3.5 hrs of carrageenan-challenge; assay type: functional
Outline: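 AKR mice of both sexes (pregnant females excluded), 6-10 per group, fasted during the experiment. Edema induced by intradermal 0.05 mL of 2% carrageenin into the right hind paw. Compound given at 0.01 mmol/kg ip, suspended in water with Tween-80, at the same time as carrageenin.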

Aspergillus fumigatus [2] = test: Antifungal activity against Aspergillus fumigatus after 72 hrs by serial dilution technique; assay type: functional
Outline: (§1)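 Serial dilution in malt broth; compounds from 1 mg/ml stocks in 5% DMSO; 72 h at 28 °C. MIC is the lowest concentration with no visible growth under a binocular microscope. Run in duplicate, repeated three times.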

Trichoderma viride [3] = test: Antifungal activity against Trichoderma viride IAM 5061 after 72 hrs by serial dilution technique; assay type: functional; details: IAM 5061, 72 h; outline: as §1
Penicillium ochrochloron [4] = test: Fungicidal activity against Penicillium ochrochloron ATCC 9112 after 72 hrs by serial subcultivation method; assay type: functional; details: ATCC 9112, 72 h
Aspergillus flavus [5] = test: Antifungal activity against Aspergillus flavus ATCC 9643 after 72 hrs by serial dilution technique; assay type: functional; details: ATCC 9643, 72 h; outline: as §1
Talaromyces funiculosus [6] = test: Fungicidal activity against Penicillium funiculosum ATCC 36839 after 72 hrs by serial subcultivation method; assay type: functional; details: ATCC 36839, 72 h
Escherichia coli [7] = test: Antibacterial activity against Escherichia coli ATCC 35210 after 24 hr by microdilution test; assay type: functional; details: ATCC 35210, 24 h
Outline: (§2)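 Broth microdilution in LB medium, about 1.0×10^4 cfu per well; compounds from 1 mg/ml stocks in 5% DMSO. Incubated 24 h. MIC is the lowest concentration with no visible growth under a binocular microscope. Run in duplicate, repeated three times.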

Penicillium ochrochloron [8] = test: Antifungal activity against Penicillium ochrochloron ATCC 9112 after 72 hrs by serial dilution technique; assay type: functional; details: ATCC 9112, 72 h; outline: as §1
Bacillus cereus [9] = test: Antibacterial activity against Bacillus cereus clinical isolate after 24 hr by microdilution test; assay type: functional; outline: as §2
Aspergillus fumigatus [10] = test: Fungicidal activity against Aspergillus fumigatus after 72 hrs by serial subcultivation method; assay type: functional
Micrococcus flavus [11] = test: Antibacterial activity against Micrococcus flavus ATCC 10240 after 24 hr by microdilution test; assay type: functional; details: ATCC 10240, 24 h; outline: as §2
Micrococcus flavus [12] = test: Bactericidal activity against Micrococcus flavus ATCC 10240 after 72 hrs by serial subcultivation method; assay type: functional; details: ATCC 10240, 72 h
[13] = target: T1, Prostaglandin G/H synthase 1 (Ovis aries, UniProt P05979); test: (§3) Inhibition of ovine COX1 assessed as inhibition of PGF2a production by enzyme immunoassay
T1 sequence (P05979 whole entry): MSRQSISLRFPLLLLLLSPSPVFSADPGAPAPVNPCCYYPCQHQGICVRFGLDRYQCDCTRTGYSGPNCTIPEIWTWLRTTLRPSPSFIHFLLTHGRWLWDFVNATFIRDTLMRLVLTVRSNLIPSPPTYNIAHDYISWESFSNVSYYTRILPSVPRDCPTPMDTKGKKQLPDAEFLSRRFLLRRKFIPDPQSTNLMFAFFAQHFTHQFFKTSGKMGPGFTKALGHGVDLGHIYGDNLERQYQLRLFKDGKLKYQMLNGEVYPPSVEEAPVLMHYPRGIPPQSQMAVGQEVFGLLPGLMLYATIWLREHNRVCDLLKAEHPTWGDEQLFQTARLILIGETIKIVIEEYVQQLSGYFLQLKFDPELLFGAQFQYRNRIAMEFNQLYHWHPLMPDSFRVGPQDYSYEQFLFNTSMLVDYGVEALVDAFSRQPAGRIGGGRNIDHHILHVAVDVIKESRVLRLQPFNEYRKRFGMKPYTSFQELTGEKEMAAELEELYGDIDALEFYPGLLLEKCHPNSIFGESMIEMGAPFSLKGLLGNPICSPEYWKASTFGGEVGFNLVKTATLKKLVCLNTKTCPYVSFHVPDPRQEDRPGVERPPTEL
Outline: (§4)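 Ovine COX-1 from a commercial screening kit, tested with 0.1 µM arachidonic acid, which is below the saturating level. COX-derived PGH2 is reduced by SnCl2 to PGF2a, quantified by enzyme immunoassay with a broad prostaglandin antibody. At least triplicate.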

[14] = target: T2, Prostaglandin G/H synthase 1 (Ovis aries) (UniProt P05979); test: as §3; parameters: concentration or dose not given beside the values; details: concentration not given here; outline: as §4
T2 sequence (whole entry): T1 sequence (P05979 whole entry)

Talaromyces funiculosus [15] = test: Antifungal activity against Penicillium funiculosum ATCC 36839 after 72 hrs by serial dilution technique; assay type: functional; details: ATCC 36839, 72 h; outline: as §1
Escherichia coli [16] = test: Bactericidal activity against Escherichia coli ATCC 35210 after 72 hrs by serial subcultivation method; assay type: functional; details: ATCC 35210, 72 h
Aspergillus niger [17] = test: Antifungal activity against Aspergillus niger ATCC 6275 after 72 hrs by serial dilution technique; assay type: functional; details: ATCC 6275, 72 h; outline: as §1
Listeria monocytogenes [18] = test: Antibacterial activity against Listeria monocytogenes NCTC 7973 after 24 hr by microdilution test; assay type: functional; details: NCTC 7973, 24 h; outline: as §2
Trichoderma viride [19] = test: Fungicidal activity against Trichoderma viride IAM 5061 after 72 hrs by serial subcultivation method; assay type: functional; details: IAM 5061, 72 h
Pseudomonas aeruginosa [20] = test: Bactericidal activity against Pseudomonas aeruginosa ATCC 27853 after 72 hrs by serial subcultivation method; assay type: functional; details: ATCC 27853, 72 h
Listeria monocytogenes [21] = test: Bactericidal activity against Listeria monocytogenes NCTC 7973 after 72 hrs by serial subcultivation method; assay type: functional; details: NCTC 7973, 72 h
Bacillus cereus [22] = test: Bactericidal activity against Bacillus cereus clinical isolate after 72 hrs by serial subcultivation method; assay type: functional
Staphylococcus aureus [23] = test: Bactericidal activity against Staphylococcus aureus ATCC 6538 after 72 hrs by serial subcultivation method; assay type: functional; details: ATCC 6538, 72 h
Pseudomonas aeruginosa [24] = test: Antibacterial activity against Pseudomonas aeruginosa ATCC 27853 after 24 hr by microdilution test; assay type: functional; details: ATCC 27853, 24 h; outline: as §2
Aspergillus niger [25] = test: Fungicidal activity against Aspergillus niger ATCC 6275 after 72 hrs by serial subcultivation method; assay type: functional; details: ATCC 6275, 72 h
Aspergillus flavus [26] = test: Fungicidal activity against Aspergillus flavus ATCC 9643 after 72 hrs by serial subcultivation method; assay type: functional; details: ATCC 9643, 72 h
Mus musculus [27] = test: Acute toxicity in AKR mouse up to 0.5 mmol/kg, ip; assay type: organism-based; details: in vivo
[28] = (§5) Inhibition of soybean lipoxygenase assessed as inhibition of sodium linolate conversion to 13-hydroperoxylinoleic acid after 4 mins by spectrophotometry; parameters: species or system Glycine max; details: read-out: IC50
Glycine max = test: as §5
Staphylococcus aureus [29] = test: Antibacterial activity against Staphylococcus aureus ATCC 6538 after 24 hr by microdilution test; assay type: functional; details: ATCC 6538, 24 h; outline: as §2

SMILES	inhibition in vivo at 10 µmol/kg (Mus musculus [1]) [%]	MIC (Aspergillus fumigatus [2]) [µM]	MIC (Trichoderma viride [3]) [µM]	MFC (Penicillium ochrochloron [4]) [µM]	MIC (Aspergillus flavus [5]) [µM]	MFC (Talaromyces funiculosus [6]) [µM]	MIC (Escherichia coli [7]) [µM]	MIC (Penicillium ochrochloron [8]) [µM]	MIC (Bacillus cereus [9]) [µM]	MFC (Aspergillus fumigatus [10]) [µM]	MIC (Micrococcus flavus [11]) [µM]	MBC (Micrococcus flavus [12]) [µM]	IC50 [13] [µM]	inhibition [14] [%]	MIC (Talaromyces funiculosus [15]) [µM]	MBC (Escherichia coli [16]) [µM]	MIC (Aspergillus niger [17]) [µM]	MIC (Listeria monocytogenes [18]) [µM]	MFC (Trichoderma viride [19]) [µM]	MBC (Pseudomonas aeruginosa [20]) [µM]	other results
Cc1ccc(/C=C2\S/C(=N/c3nccs3)NC2=O)cc1	47	49.4 (≈ 14.9 µg/mL)	33 (≈ 9.95 µg/mL)	66 (≈ 19.9 µg/mL)	49.4 (≈ 14.9 µg/mL)	66 (≈ 19.9 µg/mL)	33 (≈ 9.95 µg/mL)	33 (≈ 9.95 µg/mL)	16.5 (≈ 4.97 µg/mL)	66 (≈ 19.9 µg/mL)	66 (≈ 19.9 µg/mL)	98.9 (≈ 29.8 µg/mL)	51	99	49.4 (≈ 14.9 µg/mL)	66 (≈ 19.9 µg/mL)	49.4 (≈ 14.9 µg/mL)	66 (≈ 19.9 µg/mL)	49.4 (≈ 14.9 µg/mL)	24.7 (≈ 7.44 µg/mL)	MBC (Listeria monocytogenes [21]): 82.4 µM (≈ 24.8 µg/mL); MBC (Bacillus cereus [22]): 33 µM (≈ 9.95 µg/mL); MBC (Staphylococcus aureus [23]): 33 µM (≈ 9.95 µg/mL); MIC (Pseudomonas aeruginosa [24]): 16.5 µM (≈ 4.97 µg/mL); MFC (Aspergillus niger [25]): 66 µM (≈ 19.9 µg/mL); MFC (Aspergillus flavus [26]): 66 µM (≈ 19.9 µg/mL); Activity (Mus musculus [27]): Non-toxic; IC50 [28]: 92 µM; inhibition (Glycine max): 67%; MIC (Staphylococcus aureus [29]): 24.7 µM (≈ 7.44 µg/mL)
O=C1N/C(=N\c2nccs2)S/C1=C\c1c(Cl)cccc1Cl	58.5	56.2 (≈ 20 µg/mL)	21.1 (≈ 7.52 µg/mL)	56.2 (≈ 20 µg/mL)	56.2 (≈ 20 µg/mL)	70.2 (≈ 25 µg/mL)	28.1 (≈ 10 µg/mL)	28.1 (≈ 10 µg/mL)	21.1 (≈ 7.52 µg/mL)	70.2 (≈ 25 µg/mL)	56.2 (≈ 20 µg/mL)	84.2 (≈ 30 µg/mL)	78	100	28.1 (≈ 10 µg/mL)	56.2 (≈ 20 µg/mL)	56.2 (≈ 20 µg/mL)	56.2 (≈ 20 µg/mL)	28.1 (≈ 10 µg/mL)	28.1 (≈ 10 µg/mL)	MBC (Listeria monocytogenes [21]): 84.2 µM (≈ 30 µg/mL); MBC (Bacillus cereus [22]): 28.1 µM (≈ 10 µg/mL); MBC (Staphylococcus aureus [23]): 56.2 µM (≈ 20 µg/mL); MIC (Pseudomonas aeruginosa [24]): 21.1 µM (≈ 7.52 µg/mL); MFC (Aspergillus niger [25]): 70.2 µM (≈ 25 µg/mL); MFC (Aspergillus flavus [26]): 70.2 µM (≈ 25 µg/mL); Activity (Mus musculus [27]): Non-toxic; IC50 [28]: 137 µM; inhibition (Glycine max): 43%; MIC (Staphylococcus aureus [29]): 28.1 µM (≈ 10 µg/mL)
O=C1N/C(=N\c2nccs2)S/C1=C\c1cccc(Cl)c1Cl	45	56.2 (≈ 20 µg/mL)	28.1 (≈ 10 µg/mL)	56.2 (≈ 20 µg/mL)	42.1 (≈ 15 µg/mL)	56.2 (≈ 20 µg/mL)	56.2 (≈ 20 µg/mL)	42.1 (≈ 15 µg/mL)	56.2 (≈ 20 µg/mL)	70.2 (≈ 25 µg/mL)	56.2 (≈ 20 µg/mL)	84.2 (≈ 30 µg/mL)	10	100	28.1 (≈ 10 µg/mL)	70.2 (≈ 25 µg/mL)	42.1 (≈ 15 µg/mL)	70.2 (≈ 25 µg/mL)	56.2 (≈ 20 µg/mL)	56.2 (≈ 20 µg/mL)	MBC (Listeria monocytogenes [21]): 84.2 µM (≈ 30 µg/mL); MBC (Bacillus cereus [22]): 70.2 µM (≈ 25 µg/mL); MBC (Staphylococcus aureus [23]): 84.2 µM (≈ 30 µg/mL); MIC (Pseudomonas aeruginosa [24]): 28.1 µM (≈ 10 µg/mL); MFC (Aspergillus niger [25]): 56.2 µM (≈ 20 µg/mL); MFC (Aspergillus flavus [26]): 56.2 µM (≈ 20 µg/mL); Activity (Mus musculus [27]): Non-toxic; IC50 [28]: 143 µM; inhibition (Glycine max): 41%; MIC (Staphylococcus aureus [29]): 70.2 µM (≈ 25 µg/mL)
